As a reminder, the AC50 is the midpoint of the concentration-response curve, whichever way the signal moves.

Inconclusive results are not listed. Calls of active or inactive are those of the source.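 The calls were made as follows: active = compounds whose fitted caspase activation AC50 is no more than tenfold above the top tested dose; inconclusive = flat fit with 30 to 70% activity, or a failed fit; inactive = the rest.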 Bounds are passed on as bounds.

For the assay, the system named is MEF Bax/Bak KO A1-BIM, caspase-Glo luminescence, 3 h. The experiment in a line: caspase signal in Bax-Bak null A1-BIM cells – cell-based, Bax-Bak knockout MEF, A1-2A-BIM, luminescence, counter-screen for A1 inhibitor project, dose response (AID 449754).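 Also: counterscreen where caspase activation signals off-target toxicity not A1 inhibition.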 The method in brief:
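Signal – CaspaseGlo luminescence · Assay system – A1-2A-BIM MEFs lacking Bax and Bak · Quantity – 2500 cells/well · Compound – 100 nL pinned compound per well · Times – 37 °C compound 3 h, cooling 30 min, reagent 1 h · Buffer or medium – RPMI-1640, 10% FBS · Read-out basis – caspase activity from luminescent signal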
Background: Counterscreens check selectivity or assay interference.

Consider `COC(=O)[C@@]1(C)CC[C@]2(C)CC[C@@]3(C)C(=CC(=O)C4[C@@]5(C)CC[C@H](O)C(C)(C)[C@@H]5CC[C@]43C)[C@H]2C1` (some centres not stated), for which the AC50 was > 35 µM (inactive).
Turning to `Cc1ccc(C)c(NC(=S)NC(NC(=O)Cc2cccc3ccccc23)C(Cl)(Cl)Cl)c1` (configuration not stated), the AC50 is 24.1 µM.
For `Cc1cccc(NC(=O)CSc2nc(C)c(CC(=O)c3ccc(Br)cc3)c(C)c2C#N)c1C`, the AC50 is > 35 µM (inactive).
In the case of `O=C(Nc1ccc2oc(-c3cccc(F)c3)nc2c1)c1ccccc1F`, the AC50 is > 35 µM (inactive).
For `CCc1nnc(NC(=O)CSc2nc(-c3ccccc3)cc(-c3ccc(F)cc3)c2C#N)s1`, the AC50 was 35.8 µM.
Regarding `O=S1(=O)CCOC[C@H](CC2CCCCC2)N1Cc1cccc(Cl)c1`, the AC50 is > 35 µM (inactive).
As to `O=C(Nc1ccc([N+](=O)[O-])cc1)C(Cc1ccccc1)N1C(=O)c2cccc3cccc(c23)C1=O` (configuration not stated), the AC50 was > 35 µM (inactive).
In the case of `CCOC(=O)c1c(C)oc2c1c(CN1CCN(C(=O)OCC)CC1)c(O)c1ccccc12`, the AC50 is 13 µM.
Regarding `Cc1ccc(-c2nc(NC(=O)c3nn(C)cc3[N+](=O)[O-])sc2C)cc1`, the concentration at half-maximal activity (AC50) was 6.29 µM.
Turning to `COc1ccc(C2Nc3ccc4ccccc4c3-c3c2c(=O)oc2ccccc32)cc1` (configuration not stated), the concentration at half-maximal activity (AC50) was 18.7 µM.
With `CCOc1cccc(C(=O)Nc2cccc(-c3nnc(-c4ccc(C)cc4)o3)c2)c1` the figure was 35.7 µM.
Take `Cc1occc1-c1nnc(SCC(=O)NCCc2ccccc2)n1Cc1ccccc1`: the AC50 was > 35 µM (inactive).
The figure for `COc1ccc(-c2c(C#N)c(N)nc(Sc3ccc(Cl)cc3)c2C#N)cc1` is > 35 µM (inactive); for `Cc1ccc2c(c1)C(=O)C(=O)N2Cc1ccc(Br)cc1` it is > 35 µM (inactive); for `Cc1cccc(CS(=O)(=O)c2ncc(Cl)c(C(=O)Nc3nnc(C(C)C)s3)n2)c1` it is > 35 µM (inactive).
Take `COc1cc(NC(=O)c2cccs2)ccc1NC(=O)c1cc2ccccc2o1`: the AC50 is > 35 µM (inactive).
In the case of `O=C(NC[C@H]1CCCO1)c1cccc2c1C(=O)c1ccc(-c3ccc(F)cc3OCc3ccccc3)cc1S2(=O)=O`, the AC50 was > 35 µM (inactive).
For `CCOC(=O)C1=C(c2ccccc2)O/C(=C(/C#N)C(F)(F)F)S1`, the AC50 was > 35 µM (inactive).
For `CN(C)C/C=C(\c1ccc(Br)cc1)c1cccnc1`, the AC50 is > 35 µM (inactive).
Take `O=C1/C(=C\c2c(NCCOCCO)nc3ccccn3c2=O)SC(=S)N1Cc1ccco1`: the AC50 is > 35 µM (inactive).
As for `CCCCN1C(=O)/C(=C2/Sc3ccccc3N2C)S/C1=N\c1ncn[nH]1`, the AC50 is > 35 µM (inactive).
As to `O=C(N=Nc1c(O)[nH]c2ccc([N+](=O)[O-])cc12)c1cc(-c2ccccc2Cl)nc2ccccc12`, the AC50 was > 35 µM (inactive).
Turning to `COc1ccc2c(-c3cc4ccc(OCc5ccc(F)cc5)cc4oc3=O)cc(=O)oc2c1`, the half-maximal activity concentration (AC50) is 36.6 µM.
For the compound `CC(=O)OC(C)(C)/C=C/C(=O)C(C)(O)C1[C@H](O)C[C@@]2(C)C3CC=C4C(CC[C@@H](O)C4(C)C)[C@]3(CO)C(=O)C[C@]12C` (some centres not stated), the AC50 is > 35 µM (inactive).
In the case of `O=c1c(Cl)c(Cl)cnn1Cc1ccccc1Cl`, the AC50 was > 35 µM (inactive).
With `CCN(C(=O)CCN1C(=O)c2ccccc2S1(=O)=O)c1ccccc1`, the AC50 was > 35 µM (inactive).
For `COc1ccc(-c2ccc3c(c2)S(=O)(=O)c2cccc(C(=O)NC[C@@H]4CCCO4)c2C3=O)cc1OC`, the AC50 was > 35 µM (inactive).
For the compound `CCc1ccc(Oc2coc3cc(OCC(=O)Nc4cc(C)ccc4C)ccc3c2=O)cc1`, the AC50 was > 35 µM (inactive).
Take `Cc1cc(NC(=O)CSc2nc3cc(Cl)ccc3c(=O)n2Cc2ccco2)no1`: the AC50 was > 35 µM (inactive).
For the compound `COc1ccc2c(c1)CCc1c(C(=O)Nc3cc(C)n(Cc4ccc(Cl)cc4)n3)noc1-2`, the AC50 is 7.59 µM.
`O=C(NCc1ccccc1Br)c1cccc2c1C(=O)c1ccc(-c3ccc(OC(F)(F)F)cc3)cc1S2(=O)=O`: the AC50 is > 35 µM (inactive).
Take `Cc1cccc(C)c1NC(=O)C(Cl)C(=O)c1ccccc1` (configuration not stated): the AC50 was > 35 µM (inactive).
Regarding `COc1cc2c(cc1NC(=O)COC(=O)/C=C/c1ccccc1)oc1ccccc12`, the AC50 is > 35 µM (inactive).
As to `CC1=CC(=O)C(C(C)C)=C/C1=N/OS(=O)(=O)c1ccccc1`, the AC50 was 7.41 µM.
For the compound `COc1ccc(OC)c(NC(=O)c2cc3c(Cl)nc4ccccc4c3s2)c1`, the AC50 was > 35 µM (inactive).
As to `CCOc1ccc(N2C(=O)/C(=C\c3ccc(O)c(OC)c3)S(=O)(=O)C2c2cccc([N+](=O)[O-])c2)cc1` (configuration not stated), the AC50 is > 35 µM (inactive).
Turning to `CC1=NNC(=O)/C1=C\c1cn(-c2ccccc2)nc1-c1cccs1`, the AC50 was 7.61 µM.
As for `Cc1ccc2c(c1)c(C1=c3ccccc3=NC1=O)c(O)n2C`, the AC50 is > 35 µM (inactive).
With `O=C(Nc1ccc([N+](=O)[O-])cc1)c1nc[nH]c1C(=O)NC1CCCCC1` the figure was > 35 µM (inactive).
For the compound `O=C(/C=C/c1ccc(F)cc1)NC(=S)Nc1ccccc1C(=O)NC1CCCCC1`, the AC50 is > 35 µM (inactive).
Turning to `C=C1CCc2c([nH]c3ccc(OCC(C)C)cc23)C1=O`, the AC50 was 16.6 µM.
The figure for `CN(C)CCCN(C(=O)c1ccc(S(=O)(=O)N2CCc3ccccc3C2)cc1)c1nc2ccc(F)cc2s1` is > 35 µM (inactive); for `COc1ccc(-c2nc(NC(=O)c3n[nH]c(=O)c4ccccc34)sc2C)cc1` it is > 35 µM (inactive); for `CC(C)c1cccc(-c2ccc3c(c2)S(=O)(=O)c2cccc(C(=O)NCc4ccccc4Cl)c2C3=O)c1` it is > 35 µM (inactive).
Turning to `CCCc1ccc(OCc2ccc(C(=O)N/N=C/c3cccc([N+](=O)[O-])c3)o2)c(OC)c1`, the AC50 is 26.3 µM.
With `Cc1ccc(Sc2c([N+](=O)[O-])c(=O)n(C)c3ccccc23)cc1` the figure was > 35 µM (inactive).
With `O=C(Nc1ccc(-c2nc3cc(NC(=O)c4cccs4)ccc3o2)cc1)c1cccs1` the figure was > 35 µM (inactive); with `Cc1[nH]nc2nc(SCC(=O)NCCC3=CCCCC3)n(-c3ccc(Br)cc3)c(=N)c12`, 18.6 µM; with `Cc1ccc(-c2nc(NC(=O)c3nn(C)cc3[N+](=O)[O-])sc2C)cc1C`, 16.2 µM.
Regarding `O=C(NCc1ccccc1Cl)c1cccc2c1C(=O)c1ccc(-c3ccc(OC(F)(F)F)cc3)cc1S2(=O)=O`, the AC50 is > 35 µM (inactive).
The figure for `COC(=O)Cc1csc(/N=C/c2c(O)n(-c3cccc(C(F)(F)F)c3)c(=O)c3ccccc23)n1` is 28 µM; for `COc1cc(CN2CCN(c3cc(C)ccc3C)CC2)ccc1O` it is > 35 µM (inactive).
With `Cc1ccc(NC(=O)c2ccc(N/N=C/c3cccc(O)c3)c([N+](=O)[O-])c2)cc1` the figure was 27.3 µM; with `COc1ccc(S(=O)(=O)N2CC(O)CC2C(=O)OCC(=O)Nc2ccc(Cl)cn2)cc1` (configuration not stated), > 35 µM (inactive); with `COc1ccc(C(=O)/C=C/C(=O)N(CC(=O)NC2CCCCC2)Cc2cccs2)c(O)c1`, > 35 µM (inactive).
The figure for `CC(C)(C)c1ccc2c(c1)OC(C(=O)N/N=C\c1ccc[nH]1)CO2` (configuration not stated) is > 35 µM (inactive); for `CC(=O)Nc1ccc(NC(=O)C(C)OC(=O)/C=C/c2cn(-c3ccccc3)nc2-c2cccnc2)cc1` (configuration not stated) it is 18.4 µM.
Consider `O=C(c1ccc(COc2ccc3ccccc3c2)o1)N1N=C(C(F)F)CC1(O)C(F)F` (configuration not stated), for which the AC50 is > 35 µM (inactive).
The figure for `COc1cc(C(=O)Nc2cc3c(cc2N2CCCCC2)n(C)c(=O)n3C)cc(OC)c1OC` is > 35 µM (inactive).
With `CC(=O)[C@]1(O)Cc2c(O)c3c(c(O)c2[C@@H](O[C@H]2C[C@H](N)[C@H](O)[C@H](C)O2)C1)C(=O)c1ccccc1C3=O`, the AC50 is > 35 µM (inactive).
With `CC(C)(C)[C@H](N)C(=O)N[C@H]1CCC2C3CC=C4C[C@@H](O)CC[C@]4(C)C3CC[C@@]21C` (some centres not stated) the figure was > 35 µM (inactive).
For the compound `CSC[C@@H]1NC(=S)N(c2ccc(C)cc2)C1=O`, the AC50 was > 35 µM (inactive).
For `CC1=NNC(=O)/C1=C\c1cn(-c2ccccc2)nc1-c1ccccc1`, the AC50 was 11 µM.
With `O=C(COc1ccc(/C=N/NC(=O)c2cc3ccccc3o2)cc1Cl)Nc1ccccc1` the figure was 9.03 µM.
With `CCn1c(Cl)c(C=O)s/c1=N\S(=O)(=O)c1ccccc1` the figure was > 35 µM (inactive); with `COc1cc(/C=C(/C#N)c2nc3ccccc3[nH]2)ccc1OCC(=O)Nc1ccccc1C`, 7.39 µM; with `Cc1cc(C(=O)CCl)c(C)n1CCc1ccc(Cl)cc1`, > 35 µM (inactive).
As for `O=C(N/C=N/OCc1ccc(Cl)cc1Cl)NOCc1ncc(C(F)(F)F)cc1Cl`, the AC50 is > 35 µM (inactive).
Take `O=C(Nc1ccc(O)c2c(=O)cc(-c3cccc(Cl)c3)oc12)c1cccc(Cl)c1`: the AC50 is > 35 µM (inactive).
Take `N#C/C(=C\c1ccc(OCc2ccccc2)cc1)C(=O)Nc1nc2c(s1)CCN(Cc1ccccc1)C2`: the AC50 is > 35 µM (inactive).
The figure for `O=C(Nc1ccc2oc(-c3ccccc3F)nc2c1)c1ccccc1F` is > 35 µM (inactive); for `CCOC(=O)C(C(=O)OCC)c1cc(Br)c2noc3c2c1C(=O)c1ccccc1-3` it is > 35 µM (inactive).
In the case of `Cc1ccc2nc(N(CCCN(C)C)C(=O)c3ccc(S(=O)(=O)N4CCc5ccccc5C4)cc3)sc2c1`, the AC50 was > 35 µM (inactive).
In the case of `Cc1ccc(NC(=O)CSc2nc3nc(C)c(Br)cc3[nH]2)cc1F`, the AC50 was > 35 µM (inactive).
Regarding `COc1ccc(NC(=O)C(=O)N/N=C\c2ccc(CNC(=O)C(=O)Nc3ccc(C)c(C)c3)o2)c(OC)c1`, the AC50 is 32 µM.
Regarding `N#Cc1cccnc1N1CCN(C(=O)c2cccc3c2C(=O)c2ccc(-c4ccc(Cl)c(C(F)(F)F)c4)cc2S3(=O)=O)CC1`, the AC50 was > 35 µM (inactive).
Consider `CC(C)CC(NC(=O)c1ccc(Cl)cc1)C(=O)OCC(=O)c1ccc2c(c1)NC(=O)CO2` (configuration not stated), for which the AC50 is 6.3 µM.

The values are drawn from PubChem BioAssay AID449754 (Broad Institute, 2010).
